Measured values from paper PMC7116037 (Structure (London, England : 1993), 2020).
Where a SMILES comes first, the peptide text is derived from it. [ ]: non-standard residue; d: D form. pT = C[C@@H](OP(=O)(O)O)[C@H](N)C(=O)O; pS = N[C@@H](COP(=O)(O)O)C(=O)O

How the values were obtained:
βarr2 = assay: HDX-MS profile of βarr2 upon C7pp binding; set-up: species or system Rattus norvegicus; conditions: 100 μM βarr2, 500 μM peptide, 1 h at room temperature
[1] = test system: truncated version of βarr2; assay: HDX-MS profile of truncated βarr2 upon co-incubation with C7pp; set-up: species or system Rattus norvegicus; conditions: truncated βarr2 lacking residues 357–410; data not shown
rat βarr2 = rat βarr2 (Rattus norvegicus, UniProt P29067); assay: Isothermal titration calorimetry of C7pp binding to full-length βarr2; conditions: 298 K, 20 mM Tris-HCl pH 8.0, 200 mM NaCl
Procedure, shortened: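 Rat βarr2 (1–410 WT), expressed in E. coli BL21(DE3)pLysS, in 20 mM Tris-HCl pH 8.0, 200 mM NaCl at 100 μM or 30 μM in the cell, degassed at 295 K. Titration at 298 K: 2.5 μL of C7pp ([…] syringe solution) injected every 200 s with gentle stirring. Binding constant and stoichiometry fitted from the titration curve; n = 3 independent experiments.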

[2] = target: Rattus norvegicus wild-type β-arrestin 2 (βarr2 1-410) (Rattus norvegicus) (UniProt P29067); assay: ITC
Chain of Rattus norvegicus wild-type β-arrestin 2 (βarr2 1-410) (Rattus norvegicus) (P29067 whole entry): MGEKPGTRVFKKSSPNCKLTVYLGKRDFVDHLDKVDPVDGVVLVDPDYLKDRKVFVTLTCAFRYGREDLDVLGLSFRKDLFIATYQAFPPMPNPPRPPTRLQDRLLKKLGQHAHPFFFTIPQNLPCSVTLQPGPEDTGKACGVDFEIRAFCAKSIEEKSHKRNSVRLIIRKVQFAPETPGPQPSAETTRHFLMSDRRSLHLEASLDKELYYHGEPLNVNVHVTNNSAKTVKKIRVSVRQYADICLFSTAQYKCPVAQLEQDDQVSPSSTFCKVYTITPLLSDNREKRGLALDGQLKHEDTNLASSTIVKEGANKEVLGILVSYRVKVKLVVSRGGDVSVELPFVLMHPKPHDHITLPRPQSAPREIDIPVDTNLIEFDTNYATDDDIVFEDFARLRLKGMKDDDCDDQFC

Chain of rat βarr2 (P29067 whole entry): as above

Row | Molecule | HDX-MS: helix formation in the finger loop (βarr2) | HDX profile of truncated βarr2 upon co-incubation [1] | binding behaviour (ITC) (rat βarr2) | Kd [2]
1 | CC[C@H](C)[C@H](N)C(=O)N[C@@H](Cc1ccccc1)C(=O)N[C@@H](CCCCN)C(=O)N[C@@H](Cc1ccc(O)cc1)C(=O)N[C@@H](COP(=O)(O)O)C(=O)N[C@@H](C)C(=O)N[C@@H](CCCCN)C(=O)N[C@H](C(=O)NCC(=O)N[C@@H](CC(C)C)C(=O)N[C@H](C(=O)N[C@@H](CCCCN)C(=O)N[C@@H](CC(C)C)C(=O)N[C@H](C(=O)N[C@@H](CC(=O)O)C(=O)O)[C@@H](C)CC)[C@@H](C)OP(=O)(O)O)[C@@H](C)OP(=O)(O)O [C7pp] (H-IFKY[pS]AK[pT]GL[pT]KLID-OH; N-terminus and C-terminus assumed) | did not indicate a helix formation in the finger loop | did not change upon co-incubation with C7pp | monophasic binding with βarr2 | –
2 | CXCR7 phosphopeptide (C7pp) | – | – | – | 3.08 µM
